Data on three compounds can be found in PMC12067261 (Proceedings of the National Academy of Sciences of the …, 2025).

In brackets after ≈: the same amount, converted by molar mass. Several values for one entry are separate records, joined by “and”; a condition that tells them apart may be missing. Equal entries are not always repeated. Where two headings read alike, the source gives them in different places.

For series [1] the following is noted: as published previously ref 28; cited from earlier work.
The nature of a further series: in vitro. The conditions noted are these: human, plasma.
The subject of series [2] is Mab type strain ATCC19977. Description: microbe, parasite or virus in culture. As to conditions: Mycobacteroides abscessus, ATCC19977, read-out: IC50 in CAMHB.
In series [3] the test system is Mab ATCC19977 (wild type). The class given is cell-based, Mycobacterium abscessus subsp. abscessus. The conditions noted are these: concentration that inhibits 90% growth.
The test system of series [4] is Mab ATCC19977 replicating cultures. The series can be described thus: microbe, parasite or virus in culture. The class given is cell-based, Mycobacterium abscessus subsp. abscessus.
Series [5] deals with intracellular M. abscessus ATCC 19977 pTEC27 in THP-1 macrophages. Description: Growth inhibition of intracellular Mab in THP-1 derived macrophages. Type of series: cell-based, Mycobacterium abscessus. The conditions noted are these: Mycobacteroides abscessus, ATCC19977, THP-1, read-out: MacIC50.
Another series in a line: Caseum binding. The class given is in vitro ADME.
A short description of series [6]: Pharmacokinetic studies in mice. Type of series: in vivo, CD-1 mice.
Series [7] has as its system THP-1 derived macrophages. The series can be described thus: Uptake into THP-1 macrophages. Type of series: in vitro ADME. The conditions noted are these: intracellular to extracellular concentration ratio.
The test system of the next series is CYP3A4 mRNA. Description: CYP3A4 induction at the mRNA level in human hepatocytes. Type of series: in vitro ADME.
The subject of the next series is HepG2 cells. Description: Cytotoxicity assays. The class given is cell-based, human. As to conditions: indirect measure of selectivity.
The test system of series [8] is M. abscessus subsp. abscessus ATCC 19977. Description: Efficacy in the GM-CSF KO mouse model of acute Mab infection. The class given is in vivo, GM-CSF KO (B6.129S-Csf2tm1Mlg/J) mice. As to conditions: 7 daily oral doses, 25 mg/kg.
The subject of the next series is Mab ATCC19977. The series can be described thus: Spontaneous mutant selection. Type of series: cell-based, Mycobacterium abscessus. The conditions noted are these: solid medium containing 4× MIC.
In series [9] the test system is 76 M. abscessus clinical isolates covering the 3 Mab subspecies. Description: microbe, parasite or virus in culture. The class given is cell-based, Mycobacterium abscessus. The conditions noted are these: Mycobacteroides abscessus.
For series [10], the system named is intracellular Mab ATCC19977 in THP-1 macrophages. Type of series: cell-based, Mycobacterium abscessus. The conditions noted are these: 48 h treatment, compared to the start of treatment. Put shortly: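 Intracellular bactericidal assay in THP-1-derived macrophages infected with M. abscessus subsp. abscessus ATCC19977. Test compound was added 2 h after infection at 1 and 10 µM and left on for 48 h. Each condition was run in technical triplicate.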

Series [11] deals with Mab type strain ATCC19977.
For series [12] the following is noted: Table 2.

Consider `O=C1CCc2c(OC[C@]3(O)CCN(c4c(F)cc(Cl)cc4F)C[C@H]3O)ccc(F)c2N1` [OPC-167832, Quabodepistat], for which the plasma fu in series [1] was ~ 1%. In addition, in “in vitro”, the fraction unbound came out at 0.0122. Further, in [2], the IC50 was determined as 0.12 µM.
Regarding `CO[C@H]1/C=C/O[C@@]2(C)Oc3c(C)c(O)c4c(c3C2=O)C2=NC3(CCN(CC(C)C)CC3)NC2=C(NC(=O)/C(C)=C\C=C\[C@H](C)[C@H](O)[C@@H](C)[C@@H](O)[C@@H](C)[C@H](OC(C)=O)[C@@H]1C)C4=O` [RBT, Rifabutin], the “WT Mab MIC” value in series [3] is 2.0 µM. In addition, the MBC in series [4] (Mycobacteroides abscessus, ATCC19977, read-out: MBC90) is 3.5 µM (≈ 2.96 µg/mL). Besides, the “kill plateau at 8× MIC” value in series [4] (replicating cultures, 3 d) is recorded as “approximately 2 log”. The IC50 in [5] was found to be 0.7 µM; in series [2] it was 1.2 µM. Moreover, the fraction unbound in “Caseum binding” is 0.0094; in “in vitro” (fu human, human plasma), 0.036; in “in vitro” (plasma fu (human), Table 2), 0.0384. In series [6] (AUC corrected for fraction unbound), the “fAUC/MIC at 10 mg/kg” value is 0.2. Further, the Bioavailability in series [6] (CD-1 mice, oral) is 69.2%. Further, the half-life in series [6] (female, CD-1, mouse, plasma) was 4.3 h. Besides, the clearance in [6] (female, CD-1, mouse, plasma, iv, 5 mg/kg) is 0.619 L/h/kg. In addition, the Vd in [6] (female, CD-1, mouse, plasma, iv, 5 mg/kg, Vd, CD-1 mice, i.v. 5 mg/kg) stood at 3.9 L/kg. The “plasma concentrations relative to potency values” in [6] (oral 25 mg/kg, CD-1 mice) is recorded as “did not achieve therapeutic concentrations”. In addition, the “THP-1 IC/EC” value in [7] stood at 26. The “CYP3A4 induction @ 1 µM” value in the series on CYP3A4 mRNA (1 µM) is 33 fold and 33.4 fold. For the same compound, in the series with CYP3A4 mRNA (10 µM), the “CYP3A4 induction @ 10 µM” value was 43 fold and 42.7 fold. Also, in the series with HepG2 cells, the “HepG2 CC50/MIC” value turned out to be 154. Moreover, the “effect on lung bacterial burden” value in series [8] was “neither reduced lung burden nor prevented bacterial growth”. Further, in the series with Mab ATCC19977, the frequency of resistance is recorded as 2.6 × 10^−8. Also, the MIC50 in series [9] (read-out: MIC50 against clinical isolates) turned out to be 4.7 µM (≈ 3.98 µg/mL). The MIC90 in series [9] (read-out: MIC90 against clinical isolates) was 9.1 µM (≈ 7.71 µg/mL). Further, in series [10], the “activity against intracellular Mab in macrophages at 1 and 10 µM” value is recorded as “did not inhibit intracellular growth of Mab”. In [11], the IC50 serum shift is on record as 8.1 fold.
`CO[C@H]1/C=C/O[C@@]2(C)Oc3c(C)c(O)c4c(c3C2=O)C2=NC3(CCN(CC(C)C)CC3)NC2=C(NC(=O)/C(C)=C/C=C/[C@H](C)[C@H](O)[C@@H](C)[C@@H](O)[C@@H](C)[C@H](OC(=O)Nc2c(C)nc3ccccn23)[C@@H]1C)C4=O` [UMN-131]: in [11], the IC50 serum shift is listed as 3.3 fold. Also, the IC50 in [11] (read-out: IC50 in 1:1 CAMHB:hSerum, 1:1 CAMHB:human serum) amounted to 0.2 µM; in [11] (read-out: IC50 in CAMHB, CAMHB devoid of plasma proteins), 0.06 µM. Further, the “plasma fu (human)” value in series [12] was 6.55%.

For orientation: fraction unbound means free concentration divided by total concentration. A word on the half-life: it is the time needed for the level to fall by half in the phase considered. Read a low half-life as rapid decline. A word on the clearance: it is a measure of how efficiently the substance is removed, as volume per time. Higher therefore signals a high capacity for elimination. In general, Vd refers to the apparent volume that relates the amount in the body to the concentration in plasma or blood. Low values mean little distribution into tissue, high ones wide distribution into tissue.
